The results in this text go back to publication PMC6939458 (Cancer cell, 2019).

The target of series [1] is T1, MYC (Homo sapiens, UniProt P01106). The experiment in a line: Cellular thermal shift assay. Type of series: cell-based. Particulars: PC3 cells. The procedure, abridged: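 PC3 cells (70–80% confluent; also PC3 stably expressing Flag-MYCT58A, puromycin 1.5 μg/ml selected) treated with test compound or DMSO for 30 min. Cells washed, resuspended in PBS with protease/phosphatase inhibitors plus the same compound dose, split into 7–10 aliquots (~1 million cells each), heated 2 min at graded temperatures, then 3 min room temperature. Lysates boiled 5 min at 90 °C; MYC quantified by Western blot densitometry to build melt curves.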
Target sequence in this assay (P01106 16-454): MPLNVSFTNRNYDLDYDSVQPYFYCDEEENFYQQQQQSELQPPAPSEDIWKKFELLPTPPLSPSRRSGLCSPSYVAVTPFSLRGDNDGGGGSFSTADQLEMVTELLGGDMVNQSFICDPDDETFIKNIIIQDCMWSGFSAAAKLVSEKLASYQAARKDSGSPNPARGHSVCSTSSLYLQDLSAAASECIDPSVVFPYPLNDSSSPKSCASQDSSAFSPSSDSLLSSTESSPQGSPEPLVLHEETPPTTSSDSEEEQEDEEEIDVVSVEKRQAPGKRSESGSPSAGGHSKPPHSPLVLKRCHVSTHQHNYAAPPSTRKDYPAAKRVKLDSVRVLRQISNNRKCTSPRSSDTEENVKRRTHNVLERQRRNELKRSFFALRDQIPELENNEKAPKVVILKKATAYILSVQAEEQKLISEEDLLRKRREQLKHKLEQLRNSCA

For another series, the target named is MYC353–439 (Homo sapiens, UniProt P01106). As to the kind of experiment: Fluorescence polarization competition assay against 10074-G5. The class given is binding. (Fluorescence polarisation rises when a labelled molecule tumbles more slowly, as on binding a larger partner.)
Chain of MYC353–439 (P01106 368-454): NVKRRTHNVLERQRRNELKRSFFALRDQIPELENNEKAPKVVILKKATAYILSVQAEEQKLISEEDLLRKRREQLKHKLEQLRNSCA
In series [2] the test system is MYC. As to the kind of experiment: Western blot of MYC protein level, stability and phosphorylation in cells. The class given is cell-based, human. The note with it: 8 μM. The procedure, abridged: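 PC3 cells, or PC3 stably expressing Flag-MYC, Flag-MYCT58A or Flag-MYCS62A (lentiviral, 1.5 μg/ml puromycin selection), were used. For stability, cells were pretreated 3 hr with compound or DMSO, then given cycloheximide and harvested at time points. MYC, pT58, pS62, GSK3β and pGSK3β S9 were detected by western blot over a time course. Band intensities were densitometrically quantified.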
In general terms: A western blot detects proteins with antibodies after separation by electrophoresis.

A further series deals with GSK3β-mediated MYC pT58 (Homo sapiens, UniProt P01106). As to the kind of experiment: In vitro kinase assay. Particulars: 6 μM. Type of series: biochemical. The method in brief: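 Phosphorylation reactions were run in kinase buffer (25 mM Tris-HCl pH 7.5, 5 mM β-glycerophosphate, 2 mM DTT, 0.1 mM sodium vanadate, 10 mM MgCl₂) at room temperature for 2 hr in total.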
Chain of GSK3β-mediated MYC pT58 (P01106 16-454): as the sequence (P01106 16-454) above
Series [3] has as its system MYC-dependent cancer cells. The experiment in a line: Cell viability, MYC-dependent cancer cells. Particulars: prostate cancer cells versus PC12, 5 days. The class given is cell-based. The method in brief: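 Cells were seeded at 1000 to 5000 per well in 96-well plates, depending on cell type. Viable cells were counted, or MTS absorbance was read at 490 nm, 2 to 7 days after treatment. MycCaP, PC3, LNCaP and P493–6 were grown in RPMI1640, SK-N-BE(2) in F12 and MV411 in IMDM, each with 10% heat-inactivated FBS and 1% penicillin-streptomycin.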

Series [4] deals with MYC transcriptional activity (E-box-luciferase). As to the kind of experiment: E-box luciferase reporter assay in vitro. Type of series: cell-based. The method in brief:
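MycCaP cells stably carrying either MYC E-box-luciferase reporter or control mCherry-P2A-luciferase vector plated 10000 cells/well. Serial dilution of test compound added the next day; luminescence read by Steady-Glo after 4 hr treatment.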
(A reporter such as luciferase makes a cellular process visible.)

A short description of series [5]: Pharmacokinetics of 975 in CD-1 mice. The note with it: male, CD-1, mouse, in vivo, po.
A further series relates to MycCaP tumor allografts. The experiment in a line: MycCaP allograft/xenograft mouse model. The class given is in vivo. The procedure, abridged:
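Male FVB (allograft) or NSG (xenograft) mice, 6–8 weeks, ~25 g, acclimated >4 days. Injected s.c. in flanks with 1 × 10⁶ MycCaP E-box-luciferase cells in 100 μl Matrigel. Tumors followed by caliper ((length × width × width)/2) and by bioluminescent imaging after i.p. substrate injection. Body weight recorded. Tumor tissue assessed by H&E and immunofluorescence for Ki67, MYC pT58 and PD-L1.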

Series [6] concerns Lewis Lung Carcinoma (LLC1). The experiment in a line: LLC1 allograft lung cancer mouse model. The class given is in vivo. Particulars: 100 mg/kg/day. The method in brief: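 LLC1 cells (1 × 10⁶) in PBS:matrigel 1:1 were injected subcutaneously into the flanks of female C57BL/6 mice, aged 6–8 weeks. Mice were randomised 3 days after inoculation and given test compound i.p. as 50 mg/kg twice daily (100 mg/kg/day). Tumour growth and body weight were followed, n = 7 mice/group, mean ± SEM.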

The subject of another series is MV-411 AML xenografts. As to the kind of experiment: MV-411 AML xenograft. Type of series: in vivo, mouse. The procedure, abridged:
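Immunodeficient mice were inoculated with 5×10⁶ MV-411 cells in PBS:matrigel 1:1. They were randomised by tumour volume at ~200 to 500 mm³ and dosed with vehicle, test compound, or test compound plus Ara-C, 5 days a week for 3 weeks. Calipers were read twice weekly and volume was taken as (length × width × width)/2. Body weight was monitored, n = 4 mice/group, mean ± SEM.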

Series [7] in a line: Maximum tolerated dose / acute toxicity in mice. The class given is in vivo. The note with it: p.o., single dose at 50, 100, 250, 500 or 1000 mg/kg.
The nature of series [8]: 14-day toxicology in mice. Type of series: in vivo, mouse. The note with it: 100 mg/kg daily for 14 days, analyzed one week later.
The target of series [9] is T1, MYC. The experiment in a line: STD NMR, MYC. The class given is binding. Particulars: 975 phosphate analog 100 μM, G5 200 μM. The procedure, abridged: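 Buffer: 50 mM HEPES, 500 mM NaCl, 10 mM β-mercaptoethanol, 5% glycerol, 30 mM imidazole. Ligand spectra recorded with and without each protein individually.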
Target sequence in this assay (P01106 368-454): as the sequence (P01106 368-454) above
Series [10] has as its target T1, MYC. The experiment in a line: Biotinylated compound pull down, MYC. The class given is binding. Particulars: for competition of MYC binding to Biotin-361: PC3 cell lysate, excess competitor. The method in brief: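 Nuclear extract from PC3 cells prepared with a nuclear co-IP kit in low co-IP buffer at 150 mM NaCl final. Extract pre-cleared on streptavidin beads 1 hr at 4 °C. About 100 μg extract incubated overnight at 4 °C on a rotator with 1 to 10 μM biotinylated test compound, 10 μM D-biotin or DMSO. Recombinant MYC (0.5 μg) run the same way in buffer with 1% BSA, without pre-clearing. Bound MYC detected by Western blot. For competition, lysate pre-treated with competitor before biotin probe (5 μM).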
Target sequence in this assay (P01106 16-454): as the sequence (P01106 16-454) above

For the next series, the target named is HIF-1α (Homo sapiens, UniProt Q16665). The experiment in a line: Biotinylated compound pull down, HIF-1α. Particulars: cell lysates. The class given is binding. The procedure, abridged: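 A biotin-conjugated test compound was used as bait. Nuclear complexes came from exponentially growing PC3 and P493–6 cells, extracted with a nuclear complex co-IP kit. The pull-down ran in low co-IP buffer with NaCl added to a final 150 mM.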
Chain of HIF-1α (Q16665 whole entry): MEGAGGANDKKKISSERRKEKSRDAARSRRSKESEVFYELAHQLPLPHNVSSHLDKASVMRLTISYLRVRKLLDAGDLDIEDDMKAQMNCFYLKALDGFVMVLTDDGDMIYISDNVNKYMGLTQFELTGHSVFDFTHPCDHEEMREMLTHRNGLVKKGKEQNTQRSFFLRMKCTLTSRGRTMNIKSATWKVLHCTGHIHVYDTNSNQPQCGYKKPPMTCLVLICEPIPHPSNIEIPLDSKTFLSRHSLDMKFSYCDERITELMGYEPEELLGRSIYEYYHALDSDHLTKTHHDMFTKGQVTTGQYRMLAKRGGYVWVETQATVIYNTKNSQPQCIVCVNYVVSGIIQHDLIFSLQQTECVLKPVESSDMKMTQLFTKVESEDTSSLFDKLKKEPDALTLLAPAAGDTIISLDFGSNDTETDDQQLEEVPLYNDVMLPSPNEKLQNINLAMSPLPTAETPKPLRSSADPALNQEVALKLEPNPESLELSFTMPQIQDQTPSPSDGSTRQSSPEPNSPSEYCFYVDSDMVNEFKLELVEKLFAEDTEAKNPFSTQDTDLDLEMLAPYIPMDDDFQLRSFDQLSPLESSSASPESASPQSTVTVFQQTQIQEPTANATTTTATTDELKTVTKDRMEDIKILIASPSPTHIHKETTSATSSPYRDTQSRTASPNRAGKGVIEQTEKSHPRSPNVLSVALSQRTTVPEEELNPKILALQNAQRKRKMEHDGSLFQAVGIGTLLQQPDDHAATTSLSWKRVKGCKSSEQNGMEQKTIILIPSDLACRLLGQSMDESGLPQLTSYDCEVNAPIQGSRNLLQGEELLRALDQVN

The next series addresses MAX(S) (Homo sapiens, UniProt P61244-2 1-151). The experiment in a line: EMSA.
[11] abbreviates: MycCaP allograft, 100 mg/kg/day i.p. for 14 days.

Several values for one entry are separate records, joined by “and”; a condition that tells them apart may be missing. Identical values can stand only once.

A word on the Kd: it is the concentration at which binding is half-saturated. The low end stands for higher affinity, the high end for lower affinity. The term Cmax denotes the highest concentration seen after dosing. As a reminder, the half-life is the time in which the quantity being followed falls by half. A lower half-life goes with rapid decline.

As for `Cn1nc(C(F)(F)F)cc1-c1ccc(OCc2ccc(Cl)cc2)c(-c2ccc(Cl)c(C(F)(F)F)c2)c1O` [Compound 975, 4’-chloro-6-((4-chlorobenzyl)oxy)-3-(1-methyl-3-(trifluoromethyl)-1H-pyrazol-5-yl)-3’-(trifluoromethyl)-[1,1’-biphenyl]-2-ol], the “MYC target engagement by CETSA” value at MYC [1] (8 μM) was “confirmed MYC target engagement”. In addition, at MYC353–439, the Kd came to 2500 nM. In the series on MYC [2], the “MYC degradation and phosphorylation on T58” value is “enhanced MYC degradation and phosphorylation on T58”. In addition, at GSK3β-mediated MYC pT58, the “pT58 levels in in vitro kinase assay” value is on record as “directly increased GSK3β-mediated MYC pT58”. For the same molecule, in series [3], the cell viability entry was “inhibited cell viability in a MYC-dependent manner”. Further, the “E-box-luciferase versus CMV-luciferase activity in vitro” value in series [4] is recorded as “selectively suppressed E-box-luciferase activity”. Moreover, in series [5] (100 mg/kg), the Cmax was 41500 ng/mL and 74 µM; the half-life was 7 h. In series [5] (250 mg/kg), the Cmax was 54000 ng/mL and 96 µM; the half-life was 12 h. In the series with MycCaP tumor allografts (50 mg/kg twice daily, 3 days), the “tumor inhibition, FVB versus NSG mice” value is given as “more strongly than in immunodeficient NSG mice”. Also, the “pT58 and PD-L1 levels in tumor tissue” value in the series with MycCaP tumor allografts (100 mg/kg/day i.p. for 14 days) was “increased pT58 and PD-L1 levels”. Also, in the series with MycCaP tumor allografts (100 mg/kg/day, 2 days on/2 days off), the “tumor growth, 975 alone” value was “slowed tumor growth”. Also, in the series with MycCaP tumor allografts (CD3+ T cells, B220+ B cells, NKp46+ NK cells, 100 mg/kg/day for 14 days), the “tumor infiltration of immune cells” value is “enhanced tumor infiltration of CD3+ T cells”. Besides, in the series on MycCaP tumor allografts (setting [11]), the survival result was “increased survival” and the tumor growth entry is listed as “significantly inhibited tumor growth”. In [6], the body weight result was “no changes in body weight” and the tumor growth result is recorded as “inhibited tumor growth”. Besides, the “efficacy as a single agent” value with MV-411 AML xenografts (50 mg/kg/day, 5 days a week) is reported as “reduced efficacy as a single agent”. For the same molecule, in the series with MV-411 AML xenografts (975 50 mg/kg/day, Ara-C 20 mg/kg/day), the “body weight, combination with Ara-C” value is “no obvious impact on mouse body weight”. The “tumor growth, combination with Ara-C” value in the series on MV-411 AML xenografts (975 50 mg/kg/day, Ara-C 20 mg/kg/day, 5 days a week) is listed as “synergized with Ara-C”. Besides, the “well tolerated single dose, acute toxicity” value in series [7] is given as “up to 1000 mg/kg”. Moreover, in [8], the “gross and histological analysis of organs” value is “no obvious pathologic abnormalities”; the “hematology, blood chemistry, kidney and liver function” value was “normal complete blood count and differential, normal blood chemistry, and normal kidney and liver function”.
On to `O=P(O)(O)OCOc1ccc(-c2cc(C(F)(F)F)n[nH]2)c(O)c1-c1ccc(Cl)c(C(F)(F)F)c1` [975 phosphate analog, ((4’-chloro-6-hydroxy-3’-(trifluoromethyl)-5-(3-(trifluoromethyl)-1H-pyrazol-5-yl)-[1,1’-biphenyl]-2-yl)oxy)methyl dihydrogen phosphate], for which, on MYC [9], the “binding to MYC by STD NMR” value is “bound to MYC”.
Consider `Cn1nc(C(F)(F)F)cc1-c1ccc(OCOP(=O)(O)O)c(-c2cc(C(F)(F)F)cc(C(F)(F)F)c2)c1O` [Phosphate-361, ((6-hydroxy-5-(1-methyl-3-(trifluoromethyl)-1H-pyrazol-5-yl)-3’,5’-bis(trifluoromethyl)-[1,1’-biphenyl]-2-yl)oxy)methyl dihydrogen phosphate], for which the “competition of MYC binding to Biotin-361” value on MYC [10] is given as “competed”.
As to `Cn1nc(C(F)(F)F)cc1-c1ccc(OCCCNC(=O)CCOCCOCCOCCOCCOCCOCCNC(=O)CCCC[C@@H]2SCC3NC(=O)NC32)c(-c2cc(C(F)(F)F)cc(C(F)(F)F)c2)c1O` (stereo partly drawn) [Biotin-361, N-(3-((6-hydroxy-5-(1-methyl-3-(trifluoromethyl)-1H-pyrazol-5-yl)-3’,5’-bis(trifluoromethyl)-[1,1’-biphenyl]-2-yl)oxy)propyl)-1-(5-((4S)-2-oxohexahydro-1H-thieno[3,4-d]imidazol-4-yl)pentanamido)-3,6,9,12,15,18-hexaoxahenicosan-21-amide], at MYC [10] (cell lysates), the “pull down of recombinant MYC and endogenous MYC” value is reported as “pulled down”. Moreover, the “pull down of HIF-1α” value at HIF-1α is recorded as “not MAX or another bHLH protein HIF-1α”.
Turning to `O=[N+]([O-])c1ccc(Nc2ccccc2-c2ccccc2)c2nonc12` [Compound G5, reference compound], the “thermal stability of MYC protein (CETSA)” value on MYC [1] (30 min, 361 4–10 μM, G5 15–60 μM, 360 6 μM) is “significant thermal destabilization”. The “competition of MYC binding to Biotin-361” value on MYC [10] is “competed”. Moreover, on MYC [9], the “binding to MYC by STD NMR” value is listed as “confirmed interaction”.
`Cn1nc(C(F)(F)F)cc1-c1ccc(OCCNC(=O)CCOCCOCCOCCOCCNC(=O)CCCC[C@@H]2SCC3NC(=O)NC32)c(-c2cc(C(F)(F)F)cc(C(F)(F)F)c2)c1O` (stereo partly drawn) [Biotin-975, N-(2-((6-hydroxy-5-(1-methyl-3-(trifluoromethyl)-1H-pyrazol-5-yl)-3’,5’-bis(trifluoromethyl)-[1,1’-biphenyl]-2-yl)oxy)ethyl)-1-(5-((4S)-2-oxohexahydro-1H-thieno[3,4-d]imidazol-4-yl)pentanamido)-3,6,9,12-tetraoxapentadecan-15-amide]: the “pull down of MYC protein” value at MYC [10] (10 μM, PC3 cells) is on record as “pulled down MYC protein”.

B1: HEX E-box oligo (dsDNA)
DNA 1: CACCCGGTCACGTGGCCTACAC
DNA 2: GTGTAGGCCACGTGACCGGGTG
For the molecule B1, the binding result with MAX(S) is recorded as “no binding”.
